Experimental data from different studies.
Lines come from different studies, so protocols differ.
Target: Tyrosine-protein kinase ZAP-70 (ZAP70, Homo sapiens, UniProt P43403)
Residues used in one study (P43403 1-619): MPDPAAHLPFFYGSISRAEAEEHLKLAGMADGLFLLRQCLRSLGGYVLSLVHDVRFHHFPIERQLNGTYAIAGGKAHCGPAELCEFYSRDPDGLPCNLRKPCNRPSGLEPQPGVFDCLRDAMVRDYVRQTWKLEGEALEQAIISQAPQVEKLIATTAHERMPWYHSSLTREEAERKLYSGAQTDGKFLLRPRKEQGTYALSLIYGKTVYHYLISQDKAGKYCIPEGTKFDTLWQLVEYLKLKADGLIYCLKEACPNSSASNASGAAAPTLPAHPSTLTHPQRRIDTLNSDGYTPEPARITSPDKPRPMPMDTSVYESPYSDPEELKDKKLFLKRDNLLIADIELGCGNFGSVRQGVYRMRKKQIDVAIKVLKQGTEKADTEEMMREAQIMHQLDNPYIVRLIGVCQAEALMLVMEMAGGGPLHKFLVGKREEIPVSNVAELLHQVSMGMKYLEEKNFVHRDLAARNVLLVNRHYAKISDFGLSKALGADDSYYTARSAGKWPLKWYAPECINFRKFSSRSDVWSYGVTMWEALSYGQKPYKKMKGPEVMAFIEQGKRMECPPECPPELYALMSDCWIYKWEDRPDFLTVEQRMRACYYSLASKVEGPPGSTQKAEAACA

SMILES	effect on	action	technique	concentration	quantity	value
C#Cc1n[nH]c2c(-c3cn(C(C)c4ccccn4)c(=O)[nH]c3=O)cc(F)cc12 (stereo not drawn)	enzyme activity	inhibitor	–	1 µM	inhibition	16.2%
C[C@H](C(=O)N[C@H]1COc2ccccc2[C@@H]1S(C)(=O)=O)c1ccc(F)cc1	enzyme activity	inhibitor	–	10 µM	inhibition	5%
O=C(Nc1cccnn1)N1CCN([C@@H]2CCOc3cc(C(F)(F)F)ccc32)CC1	enzyme activity	inhibitor	–	20 µM	inhibition	1%
Cc1ncc(C)n2nc(/C=C/c3nc(N4CCCC4)cc(N4CCOCC4)n3)nc12	enzyme activity	inhibitor	–	10 µM	inhibition	-6%
COc1cc(Nc2ncc(F)c(Nc3ccc4c(n3)NC(=O)C(C)(C)O4)n2)cc(OC)c1OC	binding	–	–	10 µM	inhibition	100%
Cn1cc(-c2cccc(N3CCc4c(sc5c4CC(C)(C)C5)C3=O)c2CO)cc(Nc2ccncn2)c1=O	enzyme activity	inhibitor	–	1 µM	inhibition	3%
COc1ncccc1-c1cnn2ccc(N3CCN(C(=O)OC(C)C)CC3)nc12	binding	–	competition with immobilised ligand	1 µM	remaining binding	88%
Nc1ncc(-c2nc(N3CCOCC3)nc(N3CCOCC3)n2)c(C(F)F)n1	binding	–	competition with immobilised ligand	10 µM	remaining binding	94%
Cc1nn(C)cc1-c1nc2c(N3CCN(Cc4ccc(Cl)cc4)CC3)c(Cl)cnc2[nH]1	binding	–	competition with immobilised ligand	1 µM	remaining binding	100%
CC(C)(C)c1cc(C=C(C#N)C#N)cc(Br)c1O	enzyme activity	inhibitor	–	0.5 µM	remaining activity	91.6%
Cn1cc(-c2cc(F)cc(N3CCn4c(cc5c4CCCC5)C3=O)c2CO)cc(Nc2ccc(N3CCN(C4COC4)CC3)cn2)c1=O	enzyme activity	inhibitor	–	0.1 µM	inhibition	16%
Cn1cncc1[C@@](O)(COc1ccc(C#N)cc1-c1ccc(OC(F)(F)F)cc1)c1ccc(C#N)cc1	cell-free assay	–	competition with immobilised ligand	1 µM	remaining binding	100%
O=c1[nH]c2ccccc2n1C1CCN(Cc2ccc(-c3[nH]c4cc5ncnc5cc4nc3-c3ccccc3)cc2)CC1	cell-free assay	–	–	0.5 µM	remaining signal	97.3%
N#CC1(c2ccccn2)CCN(Cc2cc(C(=O)O)c(=O)n3ccccc23)CC1	cell-free assay	–	competition with immobilised ligand	1 µM	remaining binding	100%
c1ccc(C(NCCNC(c2ccccc2)c2ccccc2)c2ccccc2)cc1	enzyme activity	inhibitor	–	10 µM	inhibition	3%
